Results: ChEMBL document CHEMBL2390859, “Solid phase synthesis and biological evaluation of probestin as an angiogenesis inhibitor” (Bioorg Med Chem Lett, 2013)
Activity calls are given as the source filed them.

Legend:
MDA-MB-435 [1] = assay: Antiangiogenic activity in human MDA-MB-435 cells xenografted in chicken embryo chorioallantoic membrane assessed as inhibition of blood vessel formation at 20 mg/kg measured after 2 days; assay type: functional, organism-based; parameters: dose 20 mg/kg
Procedure, shortened: (§1)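 Under the vascularized CAM of 10-day-old chicken embryos, 500,000 human breast carcinoma MDA-MB-435 cells were implanted. Embryos were dosed systemically with 20 mg/kg on days one and two. Tumor growth and vascularity were assessed, with 8–10 separate CAMs per group.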

MDA-MB-435 [2] = assay: Antitumor activity against human MDA-MB-435 cells xenografted in chicken embryo chorioallantoic membrane assessed as inhibition of tumor volume at 20 mg/kg measured after 2 days; assay type: functional, organism-based; parameters: dose 20 mg/kg; procedure, shortened: as §1
Gallus gallus [3] = assay: Antiangiogenic activity in chicken embryo chorioallantoic membrane assessed as inhibition of VEGF-induced blood vessel formation at 25 uM applied topically to filter paper surface after 48 hrs by stereo microscopic analysis; assay type: functional, tissue-based
Procedure, shortened: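 CAM of 10-day-old chicken embryos; angiogenesis induced with filter discs soaked in VEGF, test agent applied alongside. 8–10 separate CAMs per group.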

[4] = Toxicity in chicken embryo chorioallantoic membrane assessed as effect on blood vessel at 10 uM applied topically to filter paper surface after 48 hrs by stereo microscopic analysis; assay type: tissue-based, Gallus gallus; settings: in vivo
Mus musculus = assay: Toxicity in BalbC mouse assessed as body weight loss at 50 to 200 mg/kg, ip administered 3 times per week measured over 6 weeks; assay type: organism-based; parameters: dose 50-200 mg/kg, route intraperitoneal; settings: in vivo, 1008 h
Procedure, shortened: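 Healthy female BalbC mice, 10 weeks old, in groups of four, dosed intraperitoneally at 50, 100, 200 or 300 mg/kg three times weekly. Weights were tracked over 6 weeks and acute distress was watched for during the first 96 h. Significant weight loss over 6 weeks (P <0.05, one-way ANOVA with Neuman–Keuls post test) was the MTD criterion.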

[5] = Acute toxicity in ip dosed CDF mouse; assay type: organism-based; settings: in vivo
[6] = Toxicity in ip dosed BalbC mouse assessed as body weight loss administered 3 times per week measured over 6 weeks; assay type: organism-based; settings: in vivo
Procedure, shortened: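 Female BalbC mice, 10 weeks old and healthy, in groups of four, dosed ip at 50, 100, 200 and 300 mg/kg three times weekly. Body weight was tracked over 6 weeks, with observation for acute distress during the first 96 h after injection. MTD was defined as significant weight loss over 6 weeks (P <0.05, one-way ANOVA with Neuman–Keuls post test).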

Gallus gallus [7] = organism: Gallus gallus; settings: Chorioallantoic membrane, 10 uM

SMILES	inhibition (MDA-MB-435 [1])	inhibition (MDA-MB-435 [2])	inhibition (Gallus gallus [3])	Activity [4]	Activity (Mus musculus)	LD50 [5] [mg/kg]	MTD at 1008 h [6] [mg/kg]	inhibition (Gallus gallus [7])
CC(C)C[C@H](NC(=O)[C@@H](O)[C@H](N)Cc1ccccc1)C(=O)O	Active	Active	–	–	–	–	–	–
CCN(CC)CCNC(=O)c1c(C)[nH]c(/C=C2\C(=O)Nc3ccc(F)cc32)c1C	Active	Active	Active	–	–	–	–	–
CC(C)C[C@H](NC(=O)[C@@H](O)[C@H](N)Cc1ccccc1)C(=O)N1CCC[C@H]1C(=O)N1CCC[C@H]1C(=O)O [PROBESTIN]	Active	Active	–	Non-toxic	Non-toxic	> 250	300	Active
